Measurements published in ChEMBL document CHEMBL1221297, “Design, synthesis, and in vitro antiprotozoal, antimycobacterial activities of N-{2-[(7-chloroquinolin-4-yl)amino]ethyl}ureas” (Bioorg Med Chem, 2010).
Converted amounts (≈) assume the structure as drawn.

How the values were obtained:
[1] = system: Mycobacterium tuberculosis; assay: Antimicrobial activity against Mycobacterium tuberculosis H37Rv ATTC 27294 by microplate alamar blue assay; type: functional, organism-based
Method in brief: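 Inoculum from a log-phase culture adjusted to McFarland 1, then diluted 1:50 in Middlebrook 7H9 broth to 6 × 10⁶ CFU/mL and prepared just before inoculation. Compounds tested from […]. Ethambutol served as positive internal standard. MIC read by Alamar Blue. Done in triplicate.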

Leishmania mexicana = assay: Antimicrobial activity against promastigotes form of Leishmania mexicana MHOM/MX/ISETGS after 72 hrs; type: functional, organism-based
Method in brief: (§1)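 Parasites grown at 26 °C in Schneider's drosophila medium with 10% FBS and penicillin. 10,000 L. mexicana promastigotes or 20,000 T. cruzi epimastigotes per well, at 10, 5, 2.5 and 1.25 µg/mL. Untreated parasite cultures included. 72 h at 26 °C, then parasites counted directly in a Neubauer chamber. IC50 by probit analysis.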

Giardia intestinalis = assay: Antimicrobial activity against Giardia intestinalis IMSS:0696:1 after 48 hrs; type: functional, organism-based; settings: Giardia duodenalis, IMSS:0696:1, 48 h
Method in brief: (§2)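 Trophozoites (4 × 10⁴) exposed 48 h at 37 °C to increasing compound concentrations; DMSO-medium negative control. Then washed and subcultured 48 h in fresh drug-free medium before counting. IC50 by probit analysis; triplicate, repeated at least twice. Giardia grown in modified TYI-S-33 with 10% calf serum and bovine bile. Trichomonas and Entamoeba grown in TYI-S-33 with 10% bovine serum.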

Trichomonas vaginalis = assay: Antimicrobial activity against Trichomonas vaginalis GT3 after 48 hrs; type: functional, organism-based; settings: GT3, 48 h; method in brief: as §2
Entamoeba histolytica = assay: Antimicrobial activity against Entamoeba histolytica HM-1:IMSS after 48 hrs; type: functional, organism-based; method in brief: as §2
Trypanosoma cruzi = assay: Antimicrobial activity against epimastigotes form of Trypanosoma cruzi MHOM/MX/1994/Ninoa after 72 hrs; type: functional, organism-based; method in brief: as §1
[2] = Selectivity index, ratio of CC50 for african green monkey Vero cells to IC50 for Giardia intestinalis IMSS:0696:1; type: functional
Method in brief: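 SI computed as CC50 in VERO cells divided by IC50 against the parasite.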

[3] = Cytotoxicity against african green monkey Vero cells after 72 hrs by MTT assay; type: cell-based; settings: chlorocebus sabaeus
Method in brief: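 VERO cells (1.5 × 10⁴) grown in DMEM with 10% FBS at 37 °C, 5% CO₂. Seeded and grown 24–48 h, then treated at >80% confluence with 6.25–100 µg/mL (DMSO ≤0.05%) for 72 h. MTT added for 4 h at 37 °C. Formazan dissolved in acidified isopropanol and read at OD 540 nm. CC50 from triplicates.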

Compound	IC50 [1] [µg/mL]	IC50 (Leishmania mexicana) [µM]	IC50 (Giardia intestinalis) [µM]	IC50 (Trichomonas vaginalis) [µM]	IC50 (Entamoeba histolytica) [µM]	IC50 (Trypanosoma cruzi) [µM]	Ratio CC50/IC50 [2]	CC50 at 72 h [3] [µM]
NCCNc1ccnc2cc(Cl)ccc12	8 (≈ 36.1 µM)	> 50	1.25	23	14.6	> 50	–	–
CCCCOc1ccc(NC(=O)NCCNc2ccnc3cc(Cl)ccc23)cc1	2 (≈ 4.84 µM)	9.9	0.008	8.44	3.64	50	625	5
N=C(N)c1ccc(OCCCCCOc2ccc(C(=N)N)cc2)cc1 [PENTAMIDINE]	–	13.3	–	–	–	–	–	–
COc1ccc(NC(=O)NCCNc2ccnc3cc(Cl)ccc23)cc1	8 (≈ 21.6 µM)	> 50	0.595	21.7	10.7	> 50	–	–
O=C(NCCNc1ccnc2cc(Cl)ccc12)Nc1ccc([N+](=O)[O-])cc1	8 (≈ 20.7 µM)	50	1.75	12	10.6	50	–	–
CCN(CC)CCCC(C)Nc1ccnc2cc(Cl)ccc12 (stereo unspecified) [CHLOROQUINE]	> 8	> 50	0.401	30	9.58	> 50	–	–
O=C(NCCNc1ccnc2cc(Cl)ccc12)Nc1ccccc1	8 (≈ 23.5 µM)	> 50	1.17	46	5.37	> 50	–	–
O=C(NCCNc1ccnc2cc(Cl)ccc12)NC1CCCCC1	8 (≈ 23.1 µM)	> 50	1.65	66.7	6.93	> 50	–	–
O=C(NCCNc1ccnc2cc(Cl)ccc12)Nc1ccc(Cl)cc1	4 (≈ 10.7 µM)	50	0.267	9.59	6.87	50	–	–
CC(C)CCOc1ccc(NC(=S)Nc2ccc(OCCC(C)C)cc2)cc1 [TIOCARLIDE]	4 (≈ 9.99 µM)	–	–	–	–	–	–	–
O=C(Cn1ccnc1[N+](=O)[O-])NCc1ccccc1 [BENZNIDAZOLE]	–	–	–	–	–	34.4	–	–
O=C(NCCNc1ccnc2cc(Cl)ccc12)Nc1ccc(F)cc1	8 (≈ 22.3 µM)	> 50	0.927	23.2	17.7	> 50	–	–
CC[C@@H](CO)NCCN[C@@H](CC)CO [ETHAMBUTOL]	4 (≈ 19.6 µM)	–	–	–	–	–	–	–
CCOc1ccc(NC(=O)NCCNc2ccnc3cc(Cl)ccc23)cc1	8 (≈ 20.8 µM)	50	0.339	30.1	5.93	50	–	–
